Our source for the Activity, Drug uptake and inhibition values is ChEMBL document CHEMBL5634162, “Cyclohexylalanine-Containing α-Helical Amphipathic Peptide Targets Cardiolipin, Rescuing Mitochondrial Dysfunction in Kidney Injury” (J Med Chem, 2024).

Data set [1] concerns Mus musculus. Kind of data set: Protection against […] C57BL/6 mouse model assessed as reduction in tubular damage at 1 mg/kg, ip administered thrice a week prior to induction of bilateral ischemia-reperfusion injury measured after 6 days by IHC analysis. The note with it: time 6.0 day. It counts as functional, organism-based.
For data set [2], the system named is Mus musculus. The data set can be described thus: Protection against […] C57BL/6 mouse model assessed as increase in SOD-1 mRNA level at 1 mg/kg, ip administered thrice a week prior to induction of bilateral ischemia-reperfusion injury measured after 6 days by qPCR analysis. In kind it is functional, organism-based. The note with it: time 6.0 day. A general note: In qPCR the cycle at which signal appears reflects the starting amount.

Data set [3] concerns Epithelial cell. Kind of data set: Reversal of H2O2-induced p21 mRNA level in human tubular epithelial cells at 10 to 100 nM by qPCR analysis. In kind it is functional, cell-based. The settings on record: dose 10-100 nM.
Data set [4] relates to Mus musculus. The data set can be described thus: Protection against […] C57BL/6 mouse model assessed as reduction in cast formation at 1 mg/kg, ip administered thrice a week prior to induction of bilateral ischemia-reperfusion injury measured after 6 days by IHC analysis. It counts as functional, organism-based. The note with it: time 6.0 day.

Data set [5] has as its system Mus musculus. Kind of data set: Protection against colistin-induced nephrotoxicity in C57BL/6 mouse model assessed as reduction in NGAL level at 1 mg/kg, ip administered once every other day measured after 7 days by IHC analysis. It counts as functional, organism-based. The note with it: time 7.0 day. In short, it runs like this:
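Male C57BL/6 mice, 7 weeks: colistin 20 mg/kg sc daily for 7 days, peptide 1 mg/kg ip once every other day, n = 5 per group. Day-7 kidney sections, citrate antigen retrieval, immunohistochemistry with HRP polymer secondary and hematoxylin counterstain; PAS and Masson's trichrome for damage.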

Data set [6] deals with HeLa. Kind of data set: Reversal of H2O2-induced mitochondrial damage in human HeLa cells assessed as formation of long cristae at 50 to 100 nM preincubated for 2 hrs followed by H2O2 addition for 2 hrs by TEM analysis. It counts as functional, cell-based. The settings on record: dose 50-100 nM, time 4.0 hrs. In outline: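 HeLa cells were pretreated with 50 or 100 nM peptide for 2 h, then exposed to 0.5 mM H2O2 for 2 h. They were fixed in Karnovsky's fixative (pH 7.2), postfixed in osmium, embedded in Spurr's resin and stained with uranyl acetate/lead citrate for TEM. Cristae longer than 0.5 μm were counted from at least 50 mitochondrial images.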

Data set [7] concerns Mus musculus. Kind of data set: Protection against […] C57BL/6 mouse model assessed as reduction in serum creatinine level at 1 mg/kg, ip administered thrice a week prior to induction of bilateral ischemia-reperfusion injury measured after 6 days. It counts as functional, organism-based. The settings on record: time 6.0 day.
A short description of data set [8]: Drug uptake in CCCP-damaged mitochondria of human HeLa cells at 100 nM incubated for 3 hrs by MitoTracker probe based assay. It counts as ADME. The note with it: 0.1 µM. In outline: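 HeLa cells given TAMRA-labelled peptide 100 nM for 3 h with MitoTracker staining; mitochondria damaged with 20 μM CCCP (30 min) or by CCCP during time-lapse confocal imaging. Red/green Pearson r calculated.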

Data set [9] can be described thus: Drug localization in lysosomes of human HeLa cells at 100 nM incubated for 3 hrs by NAO probe based analysis. It counts as ADME, subcellular, Lysosome. The settings on record: 0.1 µM. In short, it runs like this: (§1)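 HeLa cells given TAMRA-labelled peptide 100 nM for 3 h and cardiolipin stained with NAO (100 nM, 1 h), with or without 20 μM CCCP for 30 min; LysoTracker 50 nM. Confocal images, Pearson r from five independent images (63×) per condition.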

Data set [10] has as its system Mus musculus. Kind of data set: Protection against […] C57BL/6 mouse model assessed as increase in IL-10 mRNA level at 1 mg/kg, ip administered thrice a week prior to induction of bilateral ischemia-reperfusion injury measured after 6 days by qPCR analysis. It counts as functional, organism-based. The note with it: time 6.0 day.
Data set [11] in a line: Toxicity in C57BL/6 mouse model of colistin-induced nephrotoxicity assessed as animal survival at 1 mg/kg, ip administered once every other day measured for 7 days. It counts as organism-based. The settings on record: in vivo, 168 h, time 7 day. In short, it runs like this: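 Male C57BL/6 mice got colistin 20 mg/kg SC daily for 7 days, with peptide 1 mg/kg intraperitoneally every other day; groups of n = 5. Survival was tracked by Kaplan–Meier and compared by log-rank (Mantel–Cox) test.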

For data set [12], the system named is HeLa. The data set can be described thus: Inhibition of H2O2-induced intracellular ROS level in human HeLa cells at EC50 incubated for […] followed by H2O2 addition measured for 10 mins by H2DCFDA probe based analysis. It counts as functional, cell-based. The settings on record: time 220.0 min.
A short description of data set [13]: Drug localization in lysosomes of human HeLa cells at 100 nM incubated for 3 hrs in presence of CCCP by NAO probe based analysis. The note with it: 0.1 µM. In kind it is ADME, subcellular, Lysosome. In short, it runs like this: as §1
For data set [14], the system named is Mus musculus. Kind of data set: Protection against […] C57BL/6 mouse model assessed as decrease in NGAL level at 1 mg/kg, ip administered thrice a week prior to induction of bilateral ischemia-reperfusion injury measured after 6 days by IHC analysis. It counts as functional, organism-based. The settings on record: time 6.0 day.

Data set [15] has as its system Epithelial cell. Kind of data set: Reversal of H2O2-induced mitochondrial dysfunction in human tubular epithelial cells assessed as increase in ECAR level measured for 40 to 60 mins by Seahorse assay. The settings on record: dose 10-50 nM, time 40-60 min. In kind it is functional, cell-based. In outline: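 hTECs were exposed to H2O2 with peptide at 10 or 50 nM (n = 6 per group), then run on a Seahorse XFe96. OCR was read after sequential 2 μM oligomycin, 1 μM FCCP, and 0.5 μM rotenone/antimycin A. ECAR was read after 10 mM glucose, 1 μM oligomycin and 50 mM 2-DG. Glycolytic proton efflux rate was taken as glycoATP production rate.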

The nature of data set [16]: Drug localization in mitochondria of human tubular epithelial cells upto 100 nM by MitoTracker probe based assay. It counts as ADME. The note with it: epithelial cell, 0.1 µM.
Data set [17] in a line: Drug uptake in mitochondria of human HeLa cells transfected with Drp1-eGFP at 100 nM incubated for 3 hrs by confocal microscopy. In kind it is ADME. The note with it: 0.1 µM.

Activity calls are given as the source filed them. The rule behind the calls is not given here. Where a SMILES comes first, the peptide text is derived from it. Bridges are numbered along the chain shown (N, C = ends). Roman numbers before positions name the chains, in order. [ ]: non-standard residue; d: D form. The star is where a group is joined. 5TAMRA = CN(C)c1ccc2c(c1)Oc1cc(N(C)C)ccc1C21OC(=O)c2cc(C(=O)*)ccc21; Cha = N[C@@H](CC1CCCCC1)C(=O)O

As for `CC(=O)N[C@@H](CC1CCCCC1)C(=O)N[C@H]1CSSC[C@@H](C(=O)N[C@@H](CCCNC(=N)N)C(N)=O)NC(=O)[C@H](CC2CCCCC2)NC(=O)[C@H](CCCNC(=N)N)NC(=O)[C@H](CCCNC(=N)N)NC(=O)[C@H](CC2CCCCC2)NC(=O)[C@H](CC(C)C)NC(=O)[C@H](CCCNC(=N)N)NC(=O)[C@@H](NC(=O)[C@H](CC2CCCCC2)NC(=O)c2ccc3c(c2)C(=O)OC32c3ccc(N(C)C)cc3Oc3cc(N(C)C)ccc32)CSSC[C@@H](C(=O)N[C@@H](CCCNC(=N)N)C(N)=O)NC(=O)[C@H](CC2CCCCC2)NC(=O)[C@H](CCCNC(=N)N)NC(=O)[C@H](CCCNC(=N)N)NC(=O)[C@H](CC2CCCCC2)NC(=O)[C@H](CC(C)C)NC(=O)[C@H](CCCNC(=N)N)NC1=O` (I: Ac-[Cha]CRL[Cha]RR[Cha]CR-NH2 / II: 5TAMRA-[Cha]CRL[Cha]RR[Cha]CR-NH2; disulfide I:2-II:9, I:9-II:2), the result in the data set with Mus musculus [1], in the data set on Mus musculus [2], with Epithelial cell [3], in the data set on Mus musculus [4], with Mus musculus [5] and in the data set on HeLa [6] was Active. Further, the result in the data set on Mus musculus [7], in the data set with Mus musculus [10] and in the data set on Mus musculus [14] was Active. Besides, the Drug uptake entry in [8], in [9], in [13], in data set [16] and in data set [17] was “Active” each time. In addition, the Activity result in data set [11] was “Non-Toxic”; with Epithelial cell [15] it was “Dose-Dependent Effect”. For the same molecule, the inhibition result in the data set on HeLa [12] was “Active”.
